Laboratory results published in ChEMBL document CHEMBL2331220, “Benzimidazole clubbed with triazolo-thiadiazoles and triazolo-thiadiazines: new anticancer agents” (2013).

What was measured:
Type in all cases: functional
[1] = test system: 786-0; experiment: Cytotoxicity against human 786-0 cells after 48 hrs by SRB assay; conditions: 786-0, 48 h
How it was run: (§1)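 NCI 60-line five-dose screen. Cells were preincubated 24 h at 37 °C under 5% CO2 and 100% humidity, and time-zero plates were TCA-fixed when compound was added. Five 10-fold concentrations (0.01–100) were tested for 48 h. Cells were fixed with cold TCA (final 10%, 60 min, 4 °C), stained with 0.4% SRB for 10 min, and read at 515 nm. GI50, TGI and LC50 came from growth-percentage formulas, with out-of-range values given as > or <.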

[2] = test system: CCRF-CEM; experiment: Cytotoxicity against human CCRF-CEM cells after 48 hrs by SRB assay; how it was run: as §1
[3] = test system: CAKI-1; experiment: Cytotoxicity against human Caki1 cells after 48 hrs by SRB assay; conditions: CAKI-1, 48 h; how it was run: as §1
[4] = test system: DU-145; experiment: Cytotoxicity against human DU145 cells after 48 hrs by SRB assay; conditions: DU-145, 48 h; how it was run: as §1
[5] = test system: MCF7; experiment: Cytotoxicity against human MCF7 cells after 48 hrs by SRB assay; conditions: MCF7, 48 h; how it was run: as §1
[6] = test system: LOX IMVI; experiment: Cytotoxicity against human LOXIMVI cells after 48 hrs by SRB assay; how it was run: as §1
[7] = test system: SK-MEL-5; experiment: Cytotoxicity against human SK-MEL-5 cells after 48 hrs by SRB assay; conditions: SK-MEL-5, 48 h; how it was run: as §1
[8] = test system: NCI/ADR-RES; experiment: Cytotoxicity against human NCI/ADR-RES cells after 48 hrs by SRB assay; how it was run: as §1
[9] = test system: SW-620; experiment: Cytotoxicity against human SW620 cells after 48 hrs by SRB assay; conditions: SW-620, 48 h
How it was run: (§2)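 NCI 60-line five-dose screen: cells plated, held 24 h at 37 °C, 5% CO₂ before treatment, with a TCA-fixed time-zero plate. Five final concentrations (0.01–100 µM, 10-fold dilutions) for 48 h. Cells fixed with cold TCA (10% final) and stained with 0.4% SRB in 1% acetic acid. Dye dissolved in 10 mM Tris and read at 515 nm. GI₅₀, TGI and LC₅₀ taken from percent-growth curves.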

[10] = test system: OVCAR-8; experiment: Cytotoxicity against human OVCAR8 cells after 48 hrs by SRB assay; conditions: OVCAR-8, 48 h; how it was run: as §1
[11] = test system: SR; experiment: Cytotoxicity against human SR cells after 48 hrs by SRB assay; how it was run: as §2
[12] = test system: ACHN; experiment: Cytotoxicity against human ACHN cells after 48 hrs by SRB assay; how it was run: as §1
[13] = test system: SF-268; experiment: Cytotoxicity against human SF268 cells after 48 hrs by SRB assay; conditions: SF-268, 48 h; how it was run: as §1
[14] = test system: OVCAR-3; experiment: Cytotoxicity against human OVCAR3 cells after 48 hrs by SRB assay; conditions: OVCAR-3, 48 h; how it was run: as §1
[15] = test system: SK-OV-3; experiment: Cytotoxicity against human SKOV3 cells after 48 hrs by SRB assay; conditions: SK-OV-3, 48 h; how it was run: as §2
[16] = test system: RPMI-8226; experiment: Cytotoxicity against human RPMI8226 cells after 48 hrs by SRB assay; conditions: RPMI-8226, 48 h; how it was run: as §1
[17] = test system: OVCAR-5; experiment: Cytotoxicity against human OVCAR5 cells after 48 hrs by SRB assay; conditions: OVCAR-5, 48 h; how it was run: as §1
[18] = test system: SNB-19; experiment: Cytotoxicity against human SNB19 cells after 48 hrs by SRB assay; conditions: SNB-19, 48 h; how it was run: as §2
[19] = test system: SN12C; experiment: Cytotoxicity against human SN12C cells after 48 hrs by SRB assay; how it was run: as §2
[20] = read-out: LC50 (the source's name)
[21] = read-out: pLC50 (the source's name) (converted)

O=C(CCc1nnc2sc(-c3ccc(Cl)cc3Cl)nn12)c1nc2ccccc2[nH]1
GI50 ([1]; read-out: GI50): 1.59 µM
LC50 ([1]; read-out: LC50): 5.92 µM
TGI ([1]; read-out: TGI): 3.06 µM
GI50 ([1]; read-out: pGI50 (converted)): 1.58 µM
LC50 ([1]; read-out: pLC50 (converted)): 5.89 µM
TGI ([1]; read-out: pTGI (converted)): 3.09 µM
GI50 ([2]; read-out: GI50): 0.265 µM
CC50 [2, 20]: > 100 µM
TGI ([2]; read-out: TGI): 0.974 µM
GI50 ([2]; read-out: pGI50 (converted)): 0.263 µM
CC50 [2, 21]: > 100 µM
TGI ([2]; read-out: pTGI (converted)): 0.977 µM
GI50 ([3]; read-out: GI50): 1.45 µM
TGI ([3]; read-out: TGI): 3.44 µM
GI50 ([3]; read-out: pGI50 (converted)): 1.45 µM
TGI ([3]; read-out: pTGI (converted)): 3.47 µM
GI50 ([4]; read-out: GI50): 1.2 µM
CC50 [4, 20]: 5.02 µM
TGI ([4]; read-out: TGI): 2.46 µM
GI50 ([4]; read-out: pGI50 (converted)): 1.2 µM
CC50 [4, 21]: 5.01 µM
TGI ([4]; read-out: pTGI (converted)): 2.45 µM
GI50 ([5]; read-out: GI50): 0.355 µM
LC50 ([5]; read-out: LC50): 5.97 µM
TGI ([5]; read-out: TGI): 1.5 µM
GI50 ([5]; read-out: pGI50 (converted)): 0.355 µM
LC50 ([5]; read-out: pLC50 (converted)): 6.03 µM
TGI ([5]; read-out: pTGI (converted)): 1.51 µM
GI50 ([6]; read-out: GI50): 0.363 µM
TGI ([6]; read-out: TGI): 1.59 µM
GI50 ([6]; read-out: pGI50 (converted)): 0.363 µM
TGI ([6]; read-out: pTGI (converted)): 1.58 µM
GI50 ([7]; read-out: GI50): 1.39 µM
CC50 [7, 20]: 5.19 µM
TGI ([7]; read-out: TGI): 2.69 µM
GI50 ([7]; read-out: pGI50 (converted)): 1.38 µM
CC50 [7, 21]: 5.25 µM
TGI ([7]; read-out: pTGI (converted)): 2.69 µM
GI50 ([8]; read-out: GI50): 1.56 µM
LC50 ([8]; read-out: LC50): > 100 µM
TGI ([8]; read-out: TGI): 5.8 µM
GI50 ([8]; read-out: pGI50 (converted)): 1.55 µM
LC50 ([8]; read-out: pLC50 (converted)): > 100 µM
TGI ([8]; read-out: pTGI (converted)): 5.75 µM
GI50 ([9]; read-out: GI50): 0.204 µM
CC50 [9, 20]: 2.48 µM
TGI ([9]; read-out: TGI): 0.545 µM
GI50 ([9]; read-out: pGI50 (converted)): 0.204 µM
CC50 [9, 21]: 2.51 µM
TGI ([9]; read-out: pTGI (converted)): 0.55 µM
GI50 ([10]; read-out: GI50): 2.58 µM
LC50 (lethal concentration 50%) ([10]; read-out: LC50): > 100 µM
TGI ([10]; read-out: TGI): > 100 µM
GI50 ([10]; read-out: pGI50 (converted)): 2.57 µM
LC50 (lethal concentration 50%) ([10]; read-out: pLC50 (converted)): > 100 µM
TGI ([10]; read-out: pTGI): > 100 µM
GI50 ([11]; read-out: GI50): 0.333 µM
CC50 [11, 20]: > 100 µM
TGI ([11]; read-out: TGI): > 100 µM
GI50 ([11]; read-out: pGI50 (converted)): 0.331 µM
CC50 [11, 21]: > 100 µM
TGI ([11]; read-out: pTGI): > 100 µM
GI50 ([12]; read-out: GI50): 0.339 µM
LC50 (50% lethal concentration) ([12]; read-out: LC50): 4.67 µM
TGI ([12]; read-out: TGI): 1.35 µM
GI50 ([12]; read-out: pGI50 (converted)): 0.339 µM
LC50 (50% lethal concentration) ([12]; read-out: pLC50 (converted)): 4.68 µM
TGI ([12]; read-out: pTGI (converted)): 1.35 µM
GI50 ([13]; read-out: GI50): 0.74 µM
CC50 [13, 20]: 5.15 µM
TGI ([13]; read-out: TGI): 2.14 µM
GI50 ([13]; read-out: pGI50 (converted)): 0.741 µM
CC50 [13, 21]: 5.13 µM
TGI ([13]; read-out: pTGI (converted)): 2.14 µM
GI50 ([14]; read-out: GI50): 0.514 µM
LC50 ([14]; read-out: LC50): 4.6 µM
TGI ([14]; read-out: TGI): 1.8 µM
GI50 ([14]; read-out: pGI50 (converted)): 0.513 µM
LC50 ([14]; read-out: pLC50 (converted)): 4.57 µM
TGI ([14]; read-out: pTGI (converted)): 1.82 µM
GI50 ([15]; read-out: GI50): 1.86 µM
LC50 ([15]; read-out: LC50): 7.28 µM
TGI ([15]; read-out: TGI): 3.68 µM
GI50 ([15]; read-out: pGI50 (converted)): 1.86 µM
LC50 ([15]; read-out: pLC50 (converted)): 7.24 µM
TGI ([15]; read-out: pTGI (converted)): 3.72 µM
GI50 ([16]; read-out: GI50): 0.352 µM
CC50 [16, 20]: > 100 µM
TGI ([16]; read-out: TGI): 1.76 µM
GI50 ([16]; read-out: pGI50 (converted)): 0.355 µM
CC50 [16, 21]: > 100 µM
TGI ([16]; read-out: pTGI (converted)): 1.78 µM
GI50 ([17]; read-out: GI50): 1.88 µM
CC50 [17, 20]: 8.39 µM
TGI ([17]; read-out: TGI): 3.98 µM
GI50 ([17]; read-out: pGI50 (converted)): 1.91 µM
CC50 [17, 21]: 8.32 µM
TGI ([17]; read-out: pTGI (converted)): 3.98 µM
GI50 ([18]; read-out: GI50): 1.37 µM
CC50 [18, 20]: > 100 µM
TGI ([18]; read-out: TGI): 5.44 µM
GI50 ([18]; read-out: pGI50 (converted)): 1.38 µM
CC50 [18, 21]: > 100 µM
TGI ([18]; read-out: pTGI (converted)): 5.5 µM
GI50 ([19]; read-out: GI50): 1.23 µM
TGI ([19]; read-out: TGI): 3.1 µM
GI50 ([19]; read-out: pGI50 (converted)): 1.23 µM
TGI ([19]; read-out: pTGI (converted)): 3.09 µM
